Assay outcomes: PubChem, Columbia University Molecular Screening Center
INS promoter act – TRM-6 insulin promoter activation; 130,000 tested, 0.81% active; activation, % at 2 µM; TRM-6 cells, insulin promoter eGFP reporter, imaging; plate-scaled: unstimulated 0, stimulated control 100; AID 1296;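 active means activation at 2 µM above a set limit, confirmed on inspection of the cell images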;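 further: share of cells whose green reporter signal exceeds an intensity cutoff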
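Material: Human fetal islet-derived TRM-6 cells with tamoxifen-inducible insulin promoter–eGFP reporter | Medium: Low-glucose (5.5 mM) medium with tamoxifen | Probe or stimulus: Tamoxifen inducer, 0.75 µM, in seeding medium | Schedule: Tamoxifen pre-incubation 15 h overnight, then compound exposure 48 h at 37 °C | Detection: High-content imaging of fixed cells with Hoechst nuclear stain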
Active calls of the source: *; [ ] = remark or other dose. The full list was thinned out, with hits kept by preference.

SMILES	INS promoter act
COc1ccc(N(C(C)=O)S(=O)(=O)c2cccs2)cc1	506*
CCCCn1c(-c2ccc([N+](=O)[O-])cc2)n[nH]c1=S	-7
COc1ccc(C(=O)Nc2cccc(C(=O)NCc3ccco3)c2)cc1	-67
CCn1nc(C)c(/C=C/C(=O)Nc2ccc(C)cc2C)c1C	3
COc1cc(-c2nnc(Sc3ccc(C(F)(F)F)cc3[N+](=O)[O-])o2)cc(OC)c1OC	3
COCCN(C(=O)C1CC1)c1nnc(-c2cccc(C)c2)s1	182*
O=C(CN1C(=O)c2cccc3cccc1c23)N1CCN(Cc2ccc3c(c2)OCO3)CC1	500*
CCOC(=O)N1CCN(CCC(=O)Nc2cc([N+](=O)[O-])ccc2OC)CC1	331*
Fc1ccc(CNc2nc(-c3ccccc3)nc3ccccc23)cc1	0
Cc1ccc(S(=O)(=O)N(C)c2c(C)ccc(S(N)(=O)=O)c2C)cc1	0
CCN(CC)S(=O)(=O)c1ccc(NC(=O)COc2nc3ccccc3nc2N2CCOCC2)cc1	106
COCCN1C(=O)/C(=C/c2ccc(N3CCCC3)cc2C)SC1=S	456*[fluoresces]
COc1cc2c(cc1NC(=O)CCCN1C(=O)CCC1=O)oc1ccccc12	506*
COc1ccc2c(=O)cc(-c3ccccc3)n(C)c2c1	0
CC(=O)Oc1ccc(C(=O)Nc2cc(NC(=O)c3ccc(OC(C)=O)cc3)cc(C(=O)NC(C)(C)C)c2)cc1	3
CN(C)c1ccc(/C=C/c2cc[n+](C)cc2)cc1	174*
COc1ccc(N2CCN(C(=O)c3cccc4nc(C)oc34)CC2)cc1	0
Cc1cccnc1CCNC(=O)CC1C(=O)NCCN1CC1CCCCC1 (stereo not drawn)	4
CCc1nc2sc3c(c2c(=O)o1)CCCC3	-7
O=C(/C=C/c1ccc(Cl)cc1)NCc1ccncc1	113
Cn1c(SCCOc2ccccc2Cl)nnc1-c1ccncc1	538*
OCc1cc(-c2ccc(Cl)c(Cl)c2)on1	-7
COC(=O)c1ccc(S(=O)(=O)NNC(=O)COc2ccc(C)cc2)cc1	0
Cc1cccc(N2C(=O)NC3(CCCCC3)C2=O)c1	78*
CS(=O)(=O)c1ccc(-c2nnn(CC(N)=O)n2)cc1	0
SMILES	INS promoter act
O=C(O)CCC(=O)Nc1ccc(Br)c(Cl)c1	-2
OC(COCc1ccco1)CN1CCN(C(c2ccccc2)c2ccccc2)CC1 (stereo not drawn)	129*
CN1/C(=C\C=Nc2ccc3ccccc3c2)C(C)(C)c2ccccc21	6
O=C(CN1C2=NCCCN2c2ccccc21)c1cccc(Br)c1	-8
Cc1ccc(NC(=O)CSc2n[nH]c(-c3ccncc3)n2)cc1C	4
Cc1ccc[n+](/C(C(=S)NCc2ccco2)=C(/[O-])c2ccccc2Cl)c1	287
COC(=O)c1cc(Cl)c(NC(=O)Cc2ccccc2)cc1OC	5
CCN(CCCNC(=O)C1CCC(=O)N1Cc1ccccc1Cl)c1cccc(C)c1 (stereo not drawn)	92*
Cc1cc(=O)[nH]c(N2CCc3ccccc3C2)n1	-100
CCOC(=O)N1CCC(=NNc2ccnc3cc(Cl)ccc23)CC1	558*
CCN(C(=O)CSc1nnc(-c2cccs2)o1)C1CCS(=O)(=O)C1 (stereo not drawn)	133
COC(=O)c1ccccc1NC(=O)CSc1nnc(CNS(=O)(=O)c2ccc(C)cc2)n1C	6
O=C(NC1CCCC1)c1cccc(NC(=O)c2ccco2)c1	231
COc1ccccc1NC(=S)N1CCn2cccc2C1c1cccnc1 (stereo not drawn)	0
CCN(CC)C(=O)C(Cc1ccccc1)N1C(=O)c2ccccc2C1=O (stereo not drawn)	4
O=C(Cc1nc(-c2ccc([N+](=O)[O-])cc2)cs1)Nc1ccccc1	193*
O=C(NCC(=O)N(c1ccc2c(c1)OCCO2)C(C(=O)NC1CCCC1)c1ccco1)c1ccco1 (stereo not drawn)	-10
Cc1cc(NC(=O)c2ccc3c(c2)OCO3)no1	-85
O=C(COn1nnc2ccccc21)NCC1CCCCC1	-7
CC1CCN(S(=O)C23CC4CC(CC(C4)C2)C3)CC1 (stereo not drawn)	5
COc1ccc2nc(Cl)c(/C=N/Nc3ccccn3)cc2c1	8
O=C(CSc1nc2ccccc2o1)Nc1ccc(N2CCOCC2)cc1	0
CCSC1=NCCN1S(=O)(=O)c1ccc(NC(C)=O)cc1	-8
COC(=O)c1cc(NC(=O)c2cccc(Cl)c2)c(=O)oc1/C=C/Nc1cc(C)cc(C)c1	809*
O=S(=O)(NCc1cccnc1)c1ccc(Cl)c(Cl)c1	-9
SMILES	INS promoter act
CC(C)NC(=O)COc1ccc(Cl)cc1Cl	6
COc1cccc(OC)c1C(=O)OCC(=O)NCC(C)C	0
O=C(NCCC1=CCCCC1)C1CCN(S(=O)(=O)c2ccc(Br)s2)CC1	-6
CC(=O)Nc1cccc(OCC(O)Cn2cnc3ccccc32)c1 (stereo not drawn)	9
Cc1ccc(NC(=O)C2CCCN2S(=O)(=O)c2ccc(F)cc2)c(C)c1 (stereo not drawn)	246
Cc1c(NC(=O)c2ccccc2)c(=O)n(-c2ccccc2)n1C	-57
CC1(c2ccc([N+](=O)[O-])c(CS(=O)(=O)c3ccccc3)c2)OCCO1	627*
N#Cc1nc(-c2ccco2)oc1N1CCC(Cc2ccccc2)CC1	3
Cc1c(C)n(C(=O)CN2CCC(C)CC2)c2ccccc12	3
COc1ccccc1N1CCN(S(=O)(=O)c2cccs2)CC1	3
CCC(=O)Nc1ccnc(-c2cccnc2)n1	0
COCc1cc(C)nc(SCC[N+](C)(C)CC(=O)c2ccccc2)c1C#N	7
Cn1c(C(=O)c2ccccc2[N+](=O)[O-])nc2ccccc21	-80
COCC(C)OC(=O)/C(C#N)=C\c1coc2ccc(C)cc2c1=O (stereo not drawn)	7
O=C(COC(=O)CNC(=O)c1ccccc1F)Nc1cccc(S(=O)(=O)N2CCCCCC2)c1	114
CC(C)CC1NC(=O)N(CC(=O)Nc2ccccc2-c2ccccc2)C1=O (stereo not drawn)	156
COc1cc(/C=C\C(=O)NCc2ccc3c(c2)cc(C)n3C)cc(OC)c1OC	7
CCN(CC)S(=O)(=O)c1ccc2c3c(cccc13)C(=O)N2	-71
CN(CCOc1ccccc1)CC(=O)Nc1cc([N+](=O)[O-])ccc1Cl	9
CN(C)Cc1cn(CCC(=O)O)c2ccccc12	5
CCOC(=O)C1CCCN(c2cc(=O)n(C3CCCCC3)c(=O)[nH]2)C1 (stereo not drawn)	124*
O=C(O)CCCn1cc(NC(=O)COc2cc(F)ccc2[N+](=O)[O-])cn1	-7
COc1ccc(N2CC(C(=O)NCCCN3CCOCC3)CC2=O)cc1 (stereo not drawn)	0
O=C(CCc1ccc(S(=O)(=O)NCCc2ccccc2)cc1)N1CCN(Cc2ccc3c(c2)OCO3)CC1	-6
O=C(OCn1nnc2ccccc2c1=O)c1ccc2c(=O)n3c(nc2c1)CCC3	0
COC(=O)C1CCN(C(=O)CCCOc2ccccc2)CC1	123
COC(=O)c1sccc1-n1cccc1C(=O)C(=O)N1CC(C)OC(C)C1 (stereo not drawn)	329
CCN1/C(=C/c2ccc3cc(C)cc(C)c3[n+]2CC)Sc2cc(C)ccc21	413*
